# Published values of several laboratories.
# Lines come from different studies, so protocols differ.
SMILES,system,setting,AUC(0-t)
CCc1cc(C(=O)NC)c2nccc(N3CCc4c(cc(Cn5ccnc5)cc4-c4cn(C)nc4C(F)(F)F)C3=O)c2c1,"male CD-1 mouse, plasma","intravenous, 3 mg/kg",4180 ng·h/mL
CN1CCN(CC2CCN(c3cncc4[nH]c(-c5cc(F)cc(F)c5)nc34)CC2)CC1,"mouse, blood","intravenous, 2 mg/kg",0.967 µM·h
CNCCN(C)c1cc(C#N)cc(CCc2cc(C)cc(N)n2)c1,"male BALB/c mouse, plasma","intravenous, 2 mg/kg",180 ng·h/mL
CN1CCC[C@H](CN2c3ccccc3Sc3ccccc32)C1.O=C(O)CCC(=O)O,"mouse, plasma","oral, 64 mg/kg, single dose",8750 ng·h/mL
COc1ccc2nccc(N3CCc4c(cc(Cn5ccnc5)cc4-c4cn(C)nc4C(F)(F)F)C3=O)c2c1,"male CD-1 mouse, plasma","oral, 50 mg/kg",33800 ng·h/mL
CC(C)OC(=O)c1sc(Nc2ncccn2)nc1-c1cnccn1,"male CD-1 mouse, plasma","oral, 2.5 mg/kg",54 ng·h/mL
CN1CCN(c2nccc3nc(-c4ccc(F)c(F)c4)[nH]c23)CC1,"mouse, blood","oral, 5 mg/kg",3.25 µM·h
COc1nc(-c2cc(C)c(N[C@@H](C)c3c(F)cc(F)cc3F)nn2)ccc1-n1cnc(C)c1,"male CD-1 mouse, plasma","intravenous, 1 mg/kg, single dose",2500 ng·h/mL
CSc1cc(Oc2ccnc3[nH]c(=O)cnc23)ccc1NC(=O)Nc1cc(C(C)(C)C)nn1-c1ccccc1,"BALB/c mouse, plasma","oral, 10 mg/kg",275 µM·h
COc1nc(-c2cc(C)c(N[C@@H](C)c3ccc(F)cc3)nn2)ccc1-n1cnc(C)c1,"male CD-1 mouse, plasma","intravenous, 1 mg/kg, single dose",4020 ng·h/mL
Cc1nc2ccc(F)cc2n1-c1nc(N)c(F)c(Nc2ccc(C(F)(F)F)cc2)n1,"nude mouse, plasma","oral, 10 mg/kg",19300 ng·h/mL
CCOc1ccc(Cc2cc([C@@H]3O[C@H](CO)[C@@H](O)[C@H](O)[C@H]3O)ccc2Cl)cc1,"male C57BL/6 mouse, plasma","intravenous, 1 mg/kg",680 ng·h/mL
CNC(=O)c1cc(OC)cc2c(N3CCc4c(cc(Cn5ccnc5)cc4-c4cn(C)nc4C(F)(F)F)C3=O)ccnc12,"male CD-1 mouse, plasma","oral, 50 mg/kg",144000 ng·h/mL
CS(=O)(=O)CCNCc1ccc(-c2ccc3ncnc(Nc4ccc(OCc5cccc(F)c5)c(Cl)c4)c3c2)o1,"nude mouse, plasma","oral, 100 mg/kg, single dose",97500 ng·h/mL
CCn1ncc2c(Nc3ccc(OC(F)(F)F)cc3)ncnc21,"male BALB/c mouse, plasma","oral, 20 mg/kg",201 ng·h/mL
COc1nc(-c2cc(C)c(N[C@@H](C)c3cc(F)cc(F)c3)nn2)ccc1-n1cnc(C)c1,"male CD-1 mouse, plasma","oral, 5 mg/kg, single dose",9560 ng·h/mL
FC(F)(F)Oc1ccc(Nc2cc(-c3cn[nH]c3)ncn2)cc1,"male BALB/c mouse, plasma","oral, 20 mg/kg",6110 ng·h/mL
CNC(=O)c1cc(Oc2ccc(NC(=O)Nc3ccc(Cl)c(C(F)(F)F)c3)c(F)c2)ccn1,"male mouse, plasma","oral, 10 mg/kg, single dose",18000 ng·h/mL
Cc1c(C(=O)NN2CCCCC2)nc(-c2ccc(Cl)cc2Cl)n1-c1ccc(OS(=O)(=O)CCC(F)(F)F)cc1,"mouse, plasma","oral, 20 µmol/kg, single dose",6.3 µM·h
Cc1ccc2cncc(N3CCc4c(cc(Cn5ccnc5)cc4-c4cn(C)nc4C(F)(F)F)C3=O)c2c1,"male CD-1 mouse, plasma","oral, 50 mg/kg",36300 ng·h/mL
Cc1nc(-c2cnc(NC(C)C)n(C)c2=O)ccc1Oc1ccnc(-c2cnn(C)c2)c1,"female mouse, plasma","oral, 3.75 mg/kg, single dose",29000 ng·h/mL
Fc1ccc(-c2nc3c(N4CCC(CN5CCOCC5)CC4)nccc3[nH]2)cc1F,"BALB/c mouse, blood","oral, 20 mg/kg",34.6 µM·h
C=CC(=O)N1CC2CC(n3nc(-c4ccc(C(=O)Nc5ccccn5)cc4)c4c(N)ncnc43)CC2C1 (stereo not drawn),"SCID mouse, plasma","oral, 5 mg/kg",1120 ng·h/mL
CCc1ccc(Cc2cc([C@@H]3O[C@H](CO)[C@@H](O)[C@H](O)[C@H]3O)cc3c2CCC3)cc1,"male C57BL/6 mouse, plasma","intravenous, 1 mg/kg",1440 ng·h/mL
CCOC(=O)c1sc(Nc2ncccn2)nc1-c1ccccn1,"male CD-1 mouse, plasma","oral, 10 mg/kg",195 ng·h/mL
Cn1ccnc1N1CCN(CC2CCN(c3nccc4[nH]c(-c5cc(F)cc(F)c5)nc34)CC2)CC1,"BALB/c mouse, blood","oral, 20 mg/kg",19 µM·h
Cc1ccc(NC(=O)c2ccc(CN3CCN(C)CC3)cc2)cc1Nc1nccc(-c2cncc(-c3oncc3C)c2)n1,"male C57BL/6 mouse, brain","oral, 100 mg/kg/day",1170 ng·h/mL
C[C@H]1[C@@H](O)O[C@@H]2O[C@@]3(C)CC[C@H]4[C@H](C)CC[C@@H]1[C@@]24OO3,"female SCID mouse, plasma","oral, 120 mg/kg",1870 ng·h/mL
CN1CCN(CC2CCN(c3nccc4[nH]c(-c5cc(F)cc(F)c5)nc34)CC2)CC1,"mouse, blood","intravenous, 2 mg/kg",2.42 µM·h
COc1ccc(C(O)COc2ccc(-c3csc(-c4ccc(OCC(O)c5ccc(OC)c(OC)c5)cc4)n3)cc2)cc1OC (stereo not drawn),"C57BL/6 mouse, plasma","oral, 10 mg/kg",10000 ng·h/mL
Cc1c(C(=O)NN2CCCCC2)nn(-c2ccc(Cl)cc2Cl)c1-c1ccc(Cl)cc1,"mouse, plasma","oral, 20 µmol/kg, single dose",9 µM·h
CCc1cc(OC)c2nccc(N3CCc4c(cc(Cn5ccnc5)cc4-c4cn(C)nc4C(F)(F)F)C3=O)c2c1,"male CD-1 mouse, plasma","intravenous, 3 mg/kg",3330 ng·h/mL
O=S(=O)(c1ccc(-c2ccc3nccc(Nc4ccncn4)c3c2)cc1)N1CCOCC1,"female BALB/c mouse, brain","intraperitoneal, 10 mg/kg",120 ng·h/mL
Cc1c2c(n(-c3ccc(Cl)cc3Cl)c1-c1ccc(OS(=O)(=O)CCC(F)(F)F)cc1)CCN(N1CCCCC1)C2=O,"mouse, plasma","oral, 6 µmol/kg, single dose",3.6 µM·h
CC(C)(C)c1cc(NC(=O)Nc2ccc(Oc3ccnc4[nH]c(=O)cnc34)cc2F)n(-c2ccccc2)n1,"BALB/c mouse, plasma","intravenous, 2 mg/kg",154 µM·h
CN1CCC(N2CCN(c3nccc4[nH]c(-c5ccc(F)c(F)c5)nc34)CC2)CC1,"mouse, blood","intravenous, 2 mg/kg",6.77 µM·h
CC[C@H](C)[C@@H]1NC(=O)[C@@](C)(NC(=O)[C@H](CCCNC(=N)N)NC(=O)[C@H](CC(C)C)NC(=O)[C@@H](NC(=O)[C@H](CCC(N)=O)NC(=O)[C@H](CC(C)C)NC(C)=O)[C@@H](C)O)CCCC=CCCC[C@@](C)(C(=O)N[C@@H](CC(C)C)C(=O)N[C@@H](Cc2ccc3ccccc3c2)C(N)=O)NC(=O)[C@H](CCCNC(=N)N)NC(=O)[C@H](CCC(N)=O)NC1=O,"male BALB/c mouse, plasma","intravenous, 5 mg/kg",124000 ng·h/mL
COc1cc(OC)c2nccc(N3CCc4c(cc(Cn5ccnc5)cc4-c4cn(C)nc4C(F)(F)F)C3=O)c2c1,"male CD-1 mouse, plasma","oral, 50 mg/kg",60600 ng·h/mL
CN1CCN(C2CCN(c3nccc4[nH]c(-c5cc(F)cc(F)c5)nc34)CC2)CC1,"BALB/c mouse, blood","oral, 20 mg/kg",11.8 µM·h
